In ChEMBL document CHEMBL5154772, “Biological Investigation of a Water-Soluble Isoginkgetin-Phosphate Analogue, Targeting the Spliceosome with In Vivo Antitumor Activity” (J Med Chem, 2022):
Active and inactive are the calls of the source. The rule behind the calls is not given here.

How the values were obtained:
Assay type in all cases: functional, cell-based
U2OS [1] = experiment: Antitumor immunity against human U2OS cells expressing CALR-GFP fusion protein assessed as accumulation CALR-GFP fusion protein at 3 uM measured upto 24 hrs by live cell microscopic analysis
U2OS [2] = experiment: Antitumor immunity against human U2OS cells assessed as decrease in ATP by measuring reduction in quinacrine green fluorescence intensity at 3 uM pretreated for 24 hrs by live fluorescence microscopic analysis
U2OS [3] = experiment: Antitumor immunity against human U2OS cells expressing HMGBI-GFP fusion protein assessed as accumulation HMGBI-GFP fusion protein at 3 uM measured upto 24 hrs by live cell microscopic analysis
MCA-205 = experiment: Induction of B3Z T-cell activation cocultured with mouse MCA-205 cells expressing SL8 epitope assessed as increase in intron-derived SL8 antigen presentation at 2 to 10 uM measured after 18 hrs; details: dose 2-10 µM
In short: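 MCA205 cells transfected with YFP-Globin-SL8-intron plasmid (pCDNA3 empty-vector control). 24 h later, treated 18 h. Washed, then 5x10^4 cells co-cultured with 1x10^5 SL8/H-2Kb-specific B3Z CD8+ T-cell hybridoma for 18 h at 37 °C. Cells lysed, β-galactosidase read with 40 µM MUG substrate over 3 h at room temperature. Normalised to unspecific B3Z activation. At least three biological replicates, Student's t-test.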

Structure (SMILES)	Activity (U2OS [1])	Activity (U2OS [2])	Activity (U2OS [3])	Activity (MCA-205)
O=C1c2c(O)ccc(O)c2C(=O)c2c(NCCNCCO)ccc(NCCNCCO)c21	Active	Active	Active	
COc1cc(-c2ccc(=O)[nH]n2)ccc1OC(F)F				Active
